From ChEMBL document CHEMBL4808167, “Design, Synthesis, and Evaluation of Small Molecule Gαq/11 Protein Inhibitors for the Treatment of Uveal Melanoma” (J Med Chem, 2021)
The source made the active and inactive calls. The calls are words filed in the database; no cut-off is given here.

How the values were obtained:
[1] = Induction of apoptosis in human 921 cells assessed as late apoptotic cells at 5 uM after 48 hrs by Annexin-V-FITC/propidium iodide staining based flow cytometry (reference value: 2.52%); assay type: functional
[2] = Toxicity in nude BALB/c mouse xenografted with human MP41 cells assessed as effect on body weight at 10 to 30 mg/kg, ip administered once daily for 21 days and measured every 3 days; assay type: organism-based; conditions: in vivo, 504 h, dose 10-30 mg/kg, time 21 day
Method in brief: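 Nude BALB/c mice bearing serially passaged MP41 tumour slices (tertiary recipients, n = 8/group, randomized) dosed ip daily for 21 days at 10 or 30 mg/kg/d or vehicle. Body weight monitored every 3 days. Tissues collected at sacrifice, fixed in 4% paraformaldehyde 24 h, paraffin-embedded, H&E stained, viewed at ×100.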

[3] = Induction of apoptosis in human 921 cells assessed as early apoptotic cells at 15 uM after 48 hrs by Annexin-V-FITC/propidium iodide staining based flow cytometry (reference value: 3.39%); assay type: functional
921 [4] = assay: Antiproliferative activity against human 92.1 cells assessed as inhibition of cell growth at 5 to 15 uM by CCK8 assay; assay type: functional, cell-based; conditions: dose 5-15 µM, time 24-96 hrs, TDE = time-dependent effect
[5] = (§1) Antiproliferative activity against human MP41 cells assessed as inhibition of cell growth after 72 hrs by CCK8 assay; assay type: functional, cell-based; conditions: MP41, 72 h
Method in brief: (§2)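 92.1 or MP41 cells in RPMI-1640 with 10% FBS were seeded at 3 × 10³ cells/well. Exposed to serial concentrations for 72 h at 37 °C, 5% CO₂. CCK-8 added for 1−4 h, absorbance read at 450 nm. IC₅₀ from concentration−response curve fit, mean ± SD.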

MP41 [6] = assay: as §1; assay type: functional, cell-based; method in brief: as §2
[7] = Antitumor activity against human MP41 cells xenografted in nude BALB/c mouse assessed as tumor growth inhibition at 10 mg/kg, ip administered for once daily for 21 days and measured every 3 days; assay type: functional; conditions: 504 h, time 21 day, read-out: TGI
Method in brief: (§3)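 MP41 tumours were passaged subcutaneously mouse-to-mouse in nude BALB/c mice (6−8 weeks, 20−25 g). Tertiary recipients randomized, n = 8/group, given 10 or 30 (mg/kg)/d ip or vehicle for 21 days. Tumour size (V = A × B² × π/6, caliper) and body weight taken every 3 days; tumours excised and weighed on day 22. TGI computed versus the vehicle group.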

[8] = Induction of apoptosis in human MP41 cells assessed as early apoptotic cells at 15 uM after 48 hrs by Annexin-V-FITC/propidium iodide staining based flow cytometry (reference value: 2.96%); assay type: functional
[9] = Volume of distribution at steady state in ICR mouse at 10 mg/kg, iv measured upto 24 hrs by LC-MS/MS analysis; assay type: ADME, organism-based; conditions: in vivo, read-out: Vdss
Method in brief: (§4)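 Single-dose PK in male ICR mice (n = 6): 10 mg/kg iv or 30 mg/kg po, vehicle 5% DMSO/95% saline. Blood (30 μL) by catheter at 0, 5, 15, 30 min and 1, 2, 4, 6, 8, 24 h; plasma by centrifugation, stored −80 °C, measured by LC–MS/MS. Parameters from noncompartmental analysis, mean SD.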

[10] = biological target: GNAQ/GNA11 (Homo sapiens) (UniProt P50148+P29992); assay: Inhibition of Galphaq/11 in human MP41 cells assessed as reduction in ERK phosphorylation at 15 to 30 uM after 48 hrs by Western blot analysis; assay type: cell-based; conditions: dose 15-30 µM
Method in brief: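 92.1 and MP41 cells plated overnight, then exposed to compound 48 h. Lysed in ice-cold buffer and protein quantified by BCA. Resolved on 8−12% SDS−PAGE and transferred to PVDF. Probed for p-YAP Ser127, total YAP, p-ERK1/2 Thr202/Tyr204 and total ERK1/2, with GAPDH as loading control. ECL detection, triplicate.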

[11] = Antitumor activity against human MP41 cells xenografted in nude BALB/c mouse assessed as tumor growth inhibition at 30 mg/kg, ip administered for once daily for 21 days and measured every 3 days; assay type: functional; conditions: 504 h, time 21 day, read-out: TGI; method in brief: as §3
[12] = Half life in ICR mouse at 30 mg/kg, po measured upto 24 hrs by LC-MS/MS analysis; assay type: ADME, organism-based; conditions: in vivo
Method in brief: (§5)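 Single dose in male ICR mice, 10 mg/kg iv or 30 mg/kg po, dissolved in 5% DMSO/95% saline. Blood drawn by catheter at 0, 5, 15, 30 min and 1, 2, 4, 6, 8, 24 h. Plasma spun 6800g 6 min at 2−8 °C, stored −80 °C, quantified by LC−MS/MS. Noncompartmental parameters, mean ± SD, n = 6.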

[13] = Induction of apoptosis in human 921 cells assessed as late apoptotic cells at 15 uM after 48 hrs by Annexin-V-FITC/propidium iodide staining based flow cytometry (reference value: 2.52%); assay type: functional
[14] = Induction of apoptosis in human 921 cells assessed as necrotic cells at 15 uM after 48 hrs by Annexin-V-FITC/propidium iodide staining based flow cytometry (reference value: 0.26%); assay type: functional
[15] = Clearance in ICR mouse at 10 mg/kg, iv measured upto 24 hrs by LC-MS/MS analysis; assay type: ADME, organism-based; conditions: in vivo; method in brief: as §5
[16] = Induction of apoptosis in human MP41 cells assessed as necrotic cells at 30 uM after 48 hrs by Annexin-V-FITC/propidium iodide staining based flow cytometry (reference value: 0.11%); assay type: functional
[17] = Cmax in ICR mouse at 10 mg/kg, iv measured upto 24 hrs by LC-MS/MS analysis; assay type: ADME, organism-based; parameters: route intravenous, dose 10 mg/kg, time <=24; conditions: in vivo; method in brief: as §5
[18] = Tmax in ICR mouse at 10 mg/kg, iv measured upto 24 hrs by LC-MS/MS analysis; assay type: ADME, organism-based; conditions: in vivo; method in brief: as §4
CHO = assay: Induction of morphological changes in chinese hamster CHO cells overexpressing M1 receptor upto 20 uM by light microscopic analysis; assay type: cell-based, Cricetulus griseus
Method in brief: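 CHO-M₁ cells were treated with compound at 10 or 20 μM for 2 h, and changes in cell morphology were examined by microscopy.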

921 [19] = assay: Inhibition of cell migration in human 921 cells at 15 uM incubated for 48 hrs by transwell migration assay; assay type: functional, cell-based
Method in brief: (§6)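 92.1 or MP41 cells (1 × 10⁴/well) seeded in serum-free medium in the upper transwell chamber, with 20% FBS medium below. Left overnight, then treated 48 h. Non-migrated cells swabbed off; cells on the lower side stained with crystal violet 30 min and counted by light microscopy (×40 for migration, ×100 for invasion). Mean ± SD, n = 3.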

MP41 [20] = assay: Inhibition of cell invasion in human MP41 cells at 5 to 15 uM incubated for 48 hrs by transwell assay; assay type: functional, cell-based; conditions: dose 5-15 µM; method in brief: as §6
921 [21] = assay: Inhibition of colony formation in human 921 cells at 1 to 5 uM after 9 days by crystal violet staining based light microscopic analysis; assay type: functional, cell-based; conditions: dose 1-5 µM, time 9.0 day
Method in brief: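 Cells seeded 4 × 10³/well, incubated overnight at 37 °C, 5% CO₂, then exposed to compound for 9 days until colonies visible, medium and inhibitor replaced every 3 days. Fixed in 4% paraformaldehyde 15 min, crystal violet-stained 30 min, colonies counted. Repeated twice.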

Vd [9]: 4.53 L/kg
inhibition [10]: Active
half-life [12]: 84.6 min
clearance [15]: 77.9 mL/min/kg
Cmax [17]: 2610 ng/mL
Tmax [18]: 4.8 min
Structure (SMILES): CC[C@@H](C)[C@H](N)C(=O)N1CCn2cc(-c3ccccc3)nc2[C@@H]1CC1CCCCC1
Activity [1]: 3.4%
Activity [2]: Non-Toxic
Activity [3]: 13.1%
Activity 921 [4]: Tde
IC50 [5]: 24.8 µM
Activity (MP41 [6]): Dose-Dependent Effect
inhibition in vivo at 10 mg/kg [7]: 65.4%
Activity [8]: 5.32%
inhibition in vivo at 30 mg/kg [11]: 99%
Activity [13]: 6.99%
Activity [14]: 0.36%
Activity [16]: 0.27%
Activity (CHO): Non-Toxic
inhibition 921 [19]: Active
inhibition (MP41 [20]): Active
inhibition 921 [21]: Active
